Assays:
[1] = folding enthalpy; higher = less favourable; fluorescence melt of hairpins on a sequencing array, two-state fit; conditions: sodium 0.088 M
Method in brief: (§1)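 Hairpins were imaged by Cy3 fluorescence on a sequenced MiSeq flow cell with annealed Cy3 and quencher oligos, in 50 mM Na-HEPES pH 8.0, 25 mM NaCl, in 2.5 °C steps up to 60 °C. Bootstrapped two-state fits of normalised signals gave melting temperature and folding enthalpy. Four replicates were combined by inverse variance, and fitted temperatures were raised by 9.35 °C to match UV melts.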

[2] = melting temperature; fluorescence melt of hairpins on a sequencing array, two-state fit, raised by 9.35 °C to match UV melts; conditions: sodium 0.088 M
Method in brief: as §1

| Sequence | folding enthalpy [1] | Tm [2] |
| --- | --- | --- |
| GACTAACCGAAAGGTGTC (((..(((....)))))) | -18.3 kcal/mol | 41.4 °C |
| GTTGTCGGAAACGATGAC ((..(((....)))..)) | -16 kcal/mol | 40.4 °C |
| ACTTCGAAAGAAGT (((((....))))) | -20.8 kcal/mol | 50.8 °C |
| GTTCGGGGAAACCCGGAC ((.((((....)))).)) | -42.2 kcal/mol | 54.9 °C |
| GTTGAGGGAAACCTCGAC ((.((((....)))).)) | -29.5 kcal/mol | 49.8 °C |
| GATCCAATAGTGGATC ((((((....)))))) | -30.8 kcal/mol | 46.6 °C |
| GGGCCCGAAAGGGCTCCC ((((((....)))..))) | -9.89 kcal/mol | 59.7 °C |
| GTGCGCGGAAACACGCAC (((((.(....).))))) | -46.6 kcal/mol | 59.7 °C |
| GGCTACGAAAGTACTGCC ((((((....)))..))) | -22.7 kcal/mol | 39.6 °C |
| GAGCTCGGAAACGAACCC (.(.(((....))).).) | -4.42 kcal/mol | 19.5 °C |
| GCCCTGCGAAAGCATTGC ((..(((....)))..)) | -8.56 kcal/mol | 29.3 °C |
| GGTCACGAAAGTGCACC ((((((....))).))) | -28.3 kcal/mol | 52.5 °C |
| GCCTTCTCGAAAGAGGGC (((..(((....)))))) | -23.8 kcal/mol | 44.3 °C |
| GTCGTCGGAAACGATGGC (.(.(((....))).).) | -25.4 kcal/mol | 46.2 °C |
| GTATAGACGAAAGTCTAC (((..(((....)))))) | -10.5 kcal/mol | 33.5 °C |
| CATCAGAAATGATG (((((....))))) | -18.6 kcal/mol | 41.7 °C |
| GGTTCCGAAAGGAGTACC ((((((....)))..))) | -21 kcal/mol | 38.9 °C |
| GGGTAGCGAAAGCTCCC (((.(((....)))))) | -40.3 kcal/mol | 53.6 °C |
| GCGTCATCACGC ((((....)))) | -22.5 kcal/mol | 50.4 °C |
| GCCAACGGAAACACTGGC ((((..(....)..)))) | -14 kcal/mol | 29.1 °C |
| GCCGTGCGAAAGCTAGGC (((..((....))..))) | -32 kcal/mol | 66.9 °C |
| GCGTAGCGAAAGCCACGC ((((.((....)).)))) | -18.7 kcal/mol | 60.1 °C |
| GTATAGAAATATAC (((((....))))) | -7.94 kcal/mol | 23.1 °C |

| Sequence | folding enthalpy [1] | Tm [2] |
| --- | --- | --- |
| CGTAACCGGAAACGGACG (((..(((....)))))) | -15.2 kcal/mol | 34 °C |
| GCCAGGCGAAAGCGCGGC (((..((....))..))) | -18.6 kcal/mol | 59.6 °C |
| GTTCACCCGAAAGGGAAC (((..(((....)))))) | -14.3 kcal/mol | 37.2 °C |
| GATCACTTTGGTGATC ((((((....)))))) | -42.3 kcal/mol | 57.8 °C |
| GATCCTGCATAGGATC ((((((....)))))) | -43.4 kcal/mol | 60.9 °C |
| GCTACCGGAAACGGCAGC (((.(((....))).))) | -38.7 kcal/mol | 51.8 °C |
| GACTGCGAAAGCAGGTC ((((((....))).))) | -13.1 kcal/mol | 58.1 °C |
| GTCTGTGGAAACACAGAC (((((((....))))))) | -50.5 kcal/mol | 65.1 °C |
| GCGGTGACCGC ((((...)))) | -23.6 kcal/mol | 56.6 °C |
| GCCCGGCGAAAGCTTGGC (((..((....))..))) | -18.8 kcal/mol | 52.4 °C |
| GAGTTGGGAAACTAACTC (((((.(....).))))) | -31 kcal/mol | 43.6 °C |
| GCCACCGGAAACGATGGC ((((.((....)).)))) | -44 kcal/mol | 52.6 °C |
| GGAACTCGAAAGAGGTCC (((.(((....))).))) | -39 kcal/mol | 60 °C |
| GTCGACGAAAGTCGAGAC ((((((....)))..))) | -9.56 kcal/mol | 51.9 °C |
| GCAGGTCGAAAGACGTGC (((.(((....))).))) | -42.9 kcal/mol | 62.8 °C |
| GCCTCAGGAAACTGAGAC (.(((((....))))).) | -20.8 kcal/mol | 38.4 °C |
| GTGCTCGAAAGAGTCCAC ((((((....)))..))) | -13.1 kcal/mol | 31.8 °C |
| GCTCATGGAAACATGAAC (.(((((....))))).) | -18.3 kcal/mol | 35.7 °C |
| GGTTACGAAAGTAAAACC ((((((....)))..))) | -24.3 kcal/mol | 36.6 °C |
| GGGTCTACGAAAGTACCC (((..(((....)))))) | -22.5 kcal/mol | 40.1 °C |
| GTACTCGAAAGAGTATAC ((((((....)))..))) | -13.3 kcal/mol | 39.3 °C |
| CGTGAGAAATCACG (((((....))))) | -25.8 kcal/mol | 50.8 °C |
| GATCATCAACATGATC ((((((....)))))) | -28.6 kcal/mol | 42.6 °C |

| Sequence | folding enthalpy [1] | Tm [2] |
| --- | --- | --- |
| GATGTGCCGAAAGGCATC (((..(((....)))))) | -8.04 kcal/mol | 36.1 °C |
| AAGGTGAAAACCTT (((((....))))) | -17.5 kcal/mol | 43.2 °C |
| GACGACGAAAGTCTCGTC ((((((....)))..))) | -17.1 kcal/mol | 46.9 °C |
| GGCCACGAAAGTGAAGCC ((((((....)))..))) | -31.9 kcal/mol | 53.5 °C |
| GGGCTTGAAAAAGCCC ((((((....)))))) | -35.8 kcal/mol | 68.1 °C |
| GCAGGCGAAAGCCGCTGC ((((((....)))..))) | -14.8 kcal/mol | 68 °C |
| GGCTATGGAAACATAGTC (.(((((....))))).) | -34.7 kcal/mol | 46.5 °C |
| GGTCTCCGAAAGGATACC (((.(((....))).))) | -26.8 kcal/mol | 48.1 °C |
| GATTGACGAAAGTCGATC (((.(((....))).))) | -29.6 kcal/mol | 54.2 °C |
| ATTCCGAAAGGAAT (((((....))))) | -20.8 kcal/mol | 52.4 °C |
| GTCAAGGAAACTTGAC ((((((....)))))) | -29.6 kcal/mol | 53.5 °C |
| GGCTTGGGAAACCAAGTC (.(((((....))))).) | -29.4 kcal/mol | 52.4 °C |
| GCGAAGCGAAAGCCTAGC ((.(.((....)).).)) | -7.6 kcal/mol | 40.2 °C |
| GATCTTAAATAAGATC ((((((....)))))) | -31.9 kcal/mol | 38.5 °C |
| GCATCGCGAAAGCCGTGC (((..((....))..))) | -19.3 kcal/mol | 45.1 °C |
| GATCATTGAATGATC ((((((...)))))) | -35.9 kcal/mol | 44.4 °C |
| GCAAGAGGAAACTCTTGC (((((((....))))))) | -40.5 kcal/mol | 64.9 °C |
| GTAAGGGGAAACCCTTAC (((((((....))))))) | -42.4 kcal/mol | 54.8 °C |
| GTTGTCCGAAAGGAAAC (((.(((....)))))) | -20.4 kcal/mol | 37.8 °C |
| GGTCCGCGAAAGCGTACC (((.(((....))).))) | -27.2 kcal/mol | 54.1 °C |
| GTTTAGCCGAAAGGCAAC (((..(((....)))))) | -8.63 kcal/mol | 33.7 °C |
| GCGCCTGGAAACAAGCGC ((((.((....)).)))) | -41.6 kcal/mol | 52.8 °C |
| GCATTAACGAAAGTTTGC (((..(((....)))))) | -16 kcal/mol | 33.6 °C |

| Sequence | folding enthalpy [1] | Tm [2] |
| --- | --- | --- |
| GTAGCGGGAAACCGCTGC (.(((((....))))).) | -17.3 kcal/mol | 59.7 °C |
| GACCGGGCGAAAGCCGTC (((..(((....)))))) | -10.3 kcal/mol | 40.4 °C |
| GATCAAAGTGTTGATC ((((((....)))))) | -29.6 kcal/mol | 42.4 °C |
| GCGTAACGACGC ((((....)))) | -21.9 kcal/mol | 51.4 °C |
| GTTTGTCGAAAGACCAAC (((.(((....))).))) | -26.1 kcal/mol | 37.9 °C |
| GCCCCCGCGAAAGCGGGC (((..(((....)))))) | -4.3 kcal/mol | 34.8 °C |
| GATCTGCGGTCAGATC ((((((....)))))) | -32.9 kcal/mol | 49.7 °C |
| GTGACCGAAAGGTTCCAC ((((((....)))..))) | -9.64 kcal/mol | 33.2 °C |
| GGTGATCGAAAGATAACC (((.(((....))).))) | -29.5 kcal/mol | 47.7 °C |
| GACATGCGAAAGCACGTC (((.(((....))).))) | -26.3 kcal/mol | 52.4 °C |
| GCCATGCGAAAGCGCGGC (((..((....))..))) | -20 kcal/mol | 59.2 °C |
| GTGAAACGAAAGTTGCAC (((.(((....))).))) | -31.2 kcal/mol | 51.6 °C |
| GTATGCGAAAGCAATTAC ((((((....)))..))) | -10.7 kcal/mol | 28.2 °C |
| GGCCATGGAAACGTGGCC (((((.(....).))))) | -52.1 kcal/mol | 62 °C |
| GTTATTGGAAACAGTAAC ((((.((....)).)))) | -27.5 kcal/mol | 33.4 °C |
| GATCTTATAAAAGATC ((((((....)))))) | -25.5 kcal/mol | 40 °C |
| GTTCTCGGAAACGAGGAC ((.((((....)))).)) | -28.7 kcal/mol | 52 °C |
| GCATAGCGAAAGCTGAGC ((..(((....)))..)) | -15.7 kcal/mol | 46 °C |
| GAGGACGAAAGTCTGCTC ((((((....)))..))) | -14.4 kcal/mol | 39.2 °C |
| GGTTGGCGAAAGCCCACC (((.(((....))).))) | -25.8 kcal/mol | 51.4 °C |
| GATCTGACAGCAGATC ((((((....)))))) | -28.6 kcal/mol | 44.7 °C |
| GATAGTGGAAACATTATC ((((.((....)).)))) | -18.4 kcal/mol | 31 °C |
| GATCAATATGTTGATC ((((((....)))))) | -38.9 kcal/mol | 49 °C |
